The list is not random: actives were taken first. Their share in the collection is about 2.9%.
DDE Tn6 FP inh = inhibitors of Tn6 peptide binding to human fibrin DD(E) | inhibition, % at 8.3 µM | 0.21% of 370,000 active | P02675 | Fibrin DD(E) TRITC-Tn6 fluorescence polarization displacement;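 active means inhibition above a per-campaign cutoff: mean of compounds within control limits plus 3 SD, cut at about 15% in these data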;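 further: 0% = median of all compound wells on the plate and 100% = blocking peptide control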
NRP1-CendR mod = alters CendR peptide binding to human NRP-1. O14786. inhibition, % at 25 µM. AID 602438. FAM-RPARPAR peptide binding to NRP-1, fluorescence polarization. 0.85% of 360,000 active;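 active means inhibition or corrected inhibition above about 18%, plus a signal ratio from 0.5 to 1.5, limit read from the data, passing the limit was not always enough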
Tn7 DDE FP = DD(E)-Tn7 binding inhibition, primary FP screen; P02675; FP displacement of FITC-Tn7 peptide from fibrin DD(E); 0% = median of compound wells per plate; inhibition, % at 8.3 µM; 0.13% of 370,000 active; AID 720508;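 active means inhibition above the mean of compounds falling within the control limits plus 3 SD of them, cut at about 14% in these data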;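 further: 0% = plate median of compound wells and 100% = 10 µM Aha-Tn7 peptide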
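System: human fibrin DD(E); quantity: Fibrin-DD(E) at 2 µM final; also added: fluorescent Tn7 probe at 0.1 µM; compound dosing: single nominal test concentration of 8.3 µM per compound; schedule: 10 min preincubation, 3 h with tracer, room temperature; detection: fluorescence polarization of the labelled Tn7 tracer; repeats: one replicate per compound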
proKLK7 act = activates the human kallikrein-7 zymogen. 0.9% of 370,000 active. AID 652039. purified proKLK7, EDANS-DABCYL substrate fluorescence; 100% is mature enzyme control, 0% vehicle. P49862. activation, % at 7 µM;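 active means activation above the mean of all tested compounds plus 3 SD, computed per campaign excluding outliers beyond control limits, cut at about 13% in these data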
Target sequence (P49862 whole entry, looked up): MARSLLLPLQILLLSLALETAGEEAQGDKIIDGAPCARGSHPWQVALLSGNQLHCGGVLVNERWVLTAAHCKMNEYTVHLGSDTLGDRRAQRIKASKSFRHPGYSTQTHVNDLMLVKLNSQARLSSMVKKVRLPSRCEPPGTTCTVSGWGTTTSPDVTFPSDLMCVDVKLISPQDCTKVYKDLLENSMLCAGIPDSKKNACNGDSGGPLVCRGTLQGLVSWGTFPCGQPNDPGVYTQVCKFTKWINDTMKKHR
CRFR2-BP antag = antagonists of CRF-binding protein/CRF-R2 receptor complex. HEK293 CRF-R2/CRF-BP, CRF-induced calcium fluorescence. inhibition, % at 11.8 µM. 0.59% of 350,000 active. AID 588475;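 active means inhibition of the ligand-induced calcium signal above about 50% at the single tested concentration, limit read from the data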
CRFR2-BP ag = CRF-BP/CRF-R2 complex agonism; AID 588473; HEK293 CRF-R2/CRF-BP, calcium dye fluorescence (FLIPR); percent of saturating CRF peptide response; activation, % at 13.2 µM; 0.46% of 350,000 active;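 active means activation of at least 50%, plus an integration ratio under a set limit after plate pattern correction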;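 further: plate controls were neutral control wells without compound for no effect and CRF at EC100 for full effect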
The depositor's hits bear a star; . = not tested or not shown.

SMILES | DDE Tn6 FP inh | NRP1-CendR mod | Tn7 DDE FP | proKLK7 act | CRFR2-BP antag | CRFR2-BP ag
C[C@@H]1CCCN1c1cccc2c1S(=O)(=O)N(C1CC1)CCCO2 | 2 | . | 0 | 1 | . | .
Cc1cccn2c(=O)c3cc(C(=O)NCc4ccco4)c(=N)n(C4CCCCC4)c3nc12 | . | -5 | . | . | 54* | 3
C[C@@H]1C(c2cccc(Cl)c2)=NN(c2ccccc2)[C@H]1C(=O)N1CCOC1=O | 7 | -4 | 0 | 6 | 4 | 8
CC1CCCCC1NC(=O)CSc1ncnc2sccc12 (stereo not drawn) | -8 | 22* | -5 | 0 | 25 | -1
O=C(C1CCCN(S(=O)(=O)c2ccc(Br)s2)C1)N1CCN(c2ccccc2)CC1 (stereo not drawn) | -2 | 15 | -10 | 0 | -10 | 0
N#C/C(=C\c1cccn1-c1ccccc1)C(=O)NC1CCCCC1 | -3 | -2 | 6 | 1 | 127* | -3
Cc1cccc(-c2nc(CS(=O)CC(=O)N3CC(C)CC(C)C3)c(C)o2)c1 (stereo not drawn) | 1 | -4 | 6 | 1 | 55* | -1
COc1ccc(-n2c(COc3ccc(C)cc3)nnc2SCC(=O)c2ccc(-c3ccccc3)cc2)cc1 | -14 | . | -2 | 0 | . | .
Brc1ccccc1-c1nnc(CSc2nnnn2-c2ccccc2)o1 | 1 | -4 | -3 | 0 | 111* | 0
CCc1ccc(OCCOCC(O)CNC(C)(C)C)cc1 (stereo not drawn) | -1 | -5 | 10 | 0 | -15 | 58*
O=C(NCCOC(=O)C1COc2ccccc2O1)c1cccnc1 (stereo not drawn) | -10 | 8 | 1 | 0 | -91 | 64*
O=C(/C=C(\Nc1ccc(Br)c(F)c1)c1ccccc1)c1ccccc1 | -1 | . | -3 | 0 | . | .
COc1ccccc1CCn1cnc(-c2cccc(Br)c2)c1CC(C)C | -12 | . | 4 | 0 | . | .
CCCN1C(=O)/C(=C/c2ccncc2)SC1=S | 3 | -8 | 1 | 0 | 0 | -1
CCn1c2ccccc2c2cc(NC(=O)COC(=O)c3cccc(F)c3F)ccc21 | -3 | . | 3 | 0 | . | .
COC(=O)CN1CCN(C(=O)c2csc(-c3ccccc3)n2)CC1 | 4 | . | -4 | 0 | . | .
O=C(NNC(=S)NC(=O)c1ccc(F)cc1)c1ccncc1 | 1 | -4 | -5 | 0 | 18 | -2
Cc1nn(C)c(C(=O)N/N=C/c2cccc(Oc3ccccc3)c2)c1Br | 3 | 1 | 3 | 0 | -54 | 58*
O=C(CSc1ncc(-c2ccccc2)n1C1CCCC1)N1CCc2ccccc21 | 1 | -4 | 9 | -1 | -124 | 102*
CN1[C@@H](Cc2ccccc2)COc2cc(N3CCCC3)ccc2S1(=O)=O | -7 | . | -4 | 0 | . | .
C[C@@H]1COc2cc(NCCO)ccc2S(=O)(=O)N1 | 1 | . | 8 | 0 | . | .
Cc1cccc(Cl)c1-n1nnnc1C1(C)CSCC(=O)N1Cc1ccc(F)cc1 (stereo not drawn) | 2 | . | -8 | 0 | . | .
CCn1c(=O)c(CCC(=O)NCCN2CCOCC2)c(C)c2c(C)nn(-c3cccc(C)c3)c21 | 3 | 28* | 8 | 0 | 1 | -1
COc1ccccc1CNc1ncnc2cc(Cl)ccc12 | 3 | 20 | 10 | 0 | -5 | 0
CC(=O)Nc1ccc(N/C=C2/CCCC2=O)cc1 | -2 | -2 | 2 | 1 | -5 | -2
SMILES | DDE Tn6 FP inh | NRP1-CendR mod | Tn7 DDE FP | proKLK7 act | CRFR2-BP antag | CRFR2-BP ag
COc1cc(OC)c2c(N)c(C#N)c(C(F)(F)C(F)(F)F)nc2c1 | 1 | 0 | 4 | -1 | 0 | 1
CCOc1cc(NC(=S)NC)c(OCC)cc1NC(=O)c1ccc(OC)cc1 | -2 | 21* | 8 | 0 | -2 | -3
CC(C)CN(CC(C)C)C(=O)c1ccc2c(c1)NC(=O)C(C)(C)O2 | -8 | . | 0 | 0 | . | .
C[C@H](O)[C@@H]1CN2CCc3ccc(N4CCOCC4)cc3[C@@H]2C[C@@H]1N(C)CC1CCCCC1 | -10 | . | -1 | 0 | . | .
O=C(NC1CCCC1)C1(C(=O)C2CC2)CC(c2ccccc2C(F)(F)F)=NO1 (stereo not drawn) | -4 | . | -5 | 1 | . | .
CCCCn1nnnc1C(c1cc2ccccc2o1)N1CCCCC1 (stereo not drawn) | -7 | -11 | 7 | 1 | . | .
CCN(CC)c1ccc2cc(-c3nc4ccccc4[nH]3)c(=O)oc2c1 | . | 132 | . | . | -190 | 227*
Cc1ccc(NS(=O)(=O)c2c(C(=O)N3CCCCCC3)c(C)n(C)c2C)c(C)c1 | 3 | 26* | 1 | 0 | -16 | -1
COC(=O)[C@]12C[C@H](CC(=O)NCCCCc3ccccc3)C(=O)N(Cc3ccco3)C1=C[C@H](C(C)(C)C)O[C@@H]2C | 4 | . | -5 | 0 | . | .
O=C(NCc1cccs1)c1ccc(S(=O)(=O)N2CCOCC2)cc1 | -2 | 21* | -2 | 0 | 0 | 1
CCOc1ccc(NS(=O)(=O)c2ccc(C(=O)NCC3(N(C)C)CCCCC3)cc2)cc1 | -6 | -4 | -2 | 0 | -31 | 51*
COCc1nnc(NC(=O)c2c(-c3c(Cl)cccc3Cl)noc2C)s1 | 0 | 20* | 6 | 0 | -7 | 4
O=S1(=O)c2ccc(N3CCCC3)cc2Oc2ccccc2CN1Cc1cn(Cc2ccc(F)cc2)nn1 | -5 | . | 2 | 0 | . | .
CCN(CC)S(=O)(=O)c1ccc2c(c1)N(CC(=O)NCc1ccco1)C(=O)CO2 | 4 | 4 | 9 | 0 | 83* | -1
CN(Cc1ccccc1)S(=O)(=O)c1nnc(NC(=O)c2ccc(F)cc2)s1 | -6 | 7 | -2 | 0 | 59* | 0
Cc1ccc(-n2c(Cc3cccs3)nnc2SCc2ccc(C#N)cc2)cc1 | -1 | . | 7 | 0 | . | .
CC(C)(C)c1ccc(S(=O)(=O)N2CCCC(C(=O)N3CCN(Cc4ccccc4)CC3)C2)cc1 (stereo not drawn) | 3 | . | -7 | 0 | . | .
C[C@H](NC(=O)N1CCn2c1nc1ccccc12)C(=O)NC1CC1 | 3 | 10 | -1 | -1 | -16 | -1
COc1ccc(Nc2nccc(-c3cccc(N)c3)n2)cc1 | 2 | 20* | 8 | 0 | -32 | -3
COC(=O)CCC(=O)Nc1ccccc1C(N)=O | -1 | 0 | 5 | 0 | -4 | 1
O=C(CCC(=O)N1CCOc2ccc(Cl)cc21)N1CCN(c2ccccn2)CC1 | -9 | 1 | -2 | 1 | 6 | -10
CC(CNC(=O)c1ccc(NC2=NC3CS(=O)(=O)CC3S2)cc1)c1ccccc1 (stereo not drawn) | 2 | -18 | 1 | 0 | -122 | 50*
